Compound activity deposited in PubChem BioAssay by several laboratories.
PLCb3 inh – human PLC-beta3 inhibitors, primary screen, biochemical, fluorescence; actives 0.18% (n = 370,000); inhibition, % at 12.2 µM; 1-phosphatidylinositol 4,5-bisphosphate phosphodiesterase beta-3 (Homo sapiens), Q01970; AID 720704, 2013; Purified PLC-beta3, fluorogenic substrate; in the data active means inhibition above about 11%;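 further: 0% = median of compound wells on plate and 100% = full blocker control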
PLC-gamma1 inh – PLC-gamma1 enzyme inhibitors, primary screen, biochemical, fluorescence, purified enzyme. actives 0.84% (n = 370,000). inhibition, % at 12.2 µM. fluorogenic substrate; in the data active means inhibition above about 9.5%
UCH37 DUB inh – inhibitors of human UCH37 deubiquitinase, primary screen, biochemical, Ub-AMC cleavage, fluorescence. actives 0.33% (n = 330,000). AID 588478, 2011. purified proteasome/UCH37. inhibition, % (concentration not given with the values);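 active means mean inhibition over replicate wells above about 20%, limit read from the data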;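 further: 0% = compound-free wells with enzyme and 100% = wells lacking proteasome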
Target sequence (Q9Y5K5 whole entry, looked up): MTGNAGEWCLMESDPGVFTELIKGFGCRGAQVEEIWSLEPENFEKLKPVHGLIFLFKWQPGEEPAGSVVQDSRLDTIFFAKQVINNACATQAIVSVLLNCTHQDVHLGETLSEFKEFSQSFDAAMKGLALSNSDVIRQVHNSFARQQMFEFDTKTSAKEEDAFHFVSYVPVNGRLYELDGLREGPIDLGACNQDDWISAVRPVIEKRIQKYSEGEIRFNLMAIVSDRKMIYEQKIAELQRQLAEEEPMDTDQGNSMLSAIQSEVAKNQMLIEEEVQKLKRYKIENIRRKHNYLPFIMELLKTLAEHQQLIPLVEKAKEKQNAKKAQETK
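Material: Human UCH37 enzyme supplied as purified proteasome complex | Schedule: 30 min compound-proteasome preincubation then 25 min substrate reaction, room temperature | Detection: AMC fluorescence from Ub-AMC cleavage, excitation 355 nm, emission 460 nm | Benchmarks: Wells without proteasome as full block, compound-free enzyme plus substrate as uninhibited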
Rpn11 block – Rpn11 (PSMD14) deubiquitinase inhibitors, primary screen, biochemical, fluorescence polarization, uHTS; 26S proteasome non-ATPase regulatory subunit 14 (Homo sapiens), O00487; human 26S proteasome, Ub4-pepOG fluorescence polarization; 20S core pre-blocked with epoxomicin; inhibition, % at 20 µM; actives 0.59% (n = 360,000); AID 588493, 2011;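 active means inhibition at 20 µM, scaled to each plate's controls, above about 33%, limit read from the data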
Target sequence (O00487 whole entry, looked up): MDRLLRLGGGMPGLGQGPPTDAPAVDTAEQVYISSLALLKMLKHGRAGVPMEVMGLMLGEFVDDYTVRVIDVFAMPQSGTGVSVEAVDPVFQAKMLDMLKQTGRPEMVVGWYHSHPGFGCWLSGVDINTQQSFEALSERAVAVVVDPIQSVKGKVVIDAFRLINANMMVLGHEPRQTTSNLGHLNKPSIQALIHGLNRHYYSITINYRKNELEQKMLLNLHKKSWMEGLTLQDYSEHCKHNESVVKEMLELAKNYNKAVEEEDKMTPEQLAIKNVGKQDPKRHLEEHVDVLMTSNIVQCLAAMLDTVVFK
Numbers without * were called inactive; i = inactive; / = no result shown; ! = repeats disagree. Compounds with a hit are over-represented: about 1.7% of the library has one in this group of screens.

SMILES	PLCb3 inh	PLC-gamma1 inh	UCH37 DUB inh	Rpn11 block
O=C(COC(=O)c1cc(-c2cccs2)nn1-c1ccccc1)Nc1cccc([N+](=O)[O-])c1	-2.3	1.4	4.8	2.3
CCOC(=O)c1oc2ccc(CNC(C)(C)C)c(Cl)c2c1C	6.2	12.2*	4.5	-5.6
N#C/C(=C(/O)c1ccco1)c1nc2ccccc2s1	-42.5	-45.5	20.0*	11.8
CC(=NNC(=O)Cc1ccccc1)c1ccc(Br)s1	/	/	-0.4	/
CC(=NNC(=O)C(N)=O)c1ccc(Br)cc1	/	/	0.1	/
C1CSC2(N1)C1CC3CC(C1)CC2C3 (stereo not drawn)	11.7*	0.6	3.0	0.1
COc1cc(/C=C2\SC(=O)N(Cc3ccc(Cl)cc3)C2=O)cc([N+](=O)[O-])c1O	3.6	3.1	21.9*	28.0
COc1cc(C=NN2CCN(C3c4ccccc4-c4ccccc43)CC2)cc(OC)c1OC	/	/	5.2	/
CCOc1cc(/C=N/NC(=O)c2ccc(CN3CCOCC3)cc2)ccc1OC	-48.3	-37.0	/	3.4
Cc1ccc(-c2ccc(CN3C(C)C(=O)N(Cc4cn(Cc5ccco5)nn4)CCS3(=O)=O)cc2)cc1 (stereo not drawn)	-2.2	0.2	/	3.9
COc1ccccc1-n1cnc(N)c1C(C)=O	6.8	4.8	-1.4	-4.9
CCN(C(=O)COC(=O)c1ccc([N+](=O)[O-])o1)C1CCCCC1	-3.1	-2.5	20.8*	2.9
NS(=O)(=O)c1ccc(NN=Cc2ccncc2)cc1	/	/	16.5	/
CCC(C)[C@H](NC(=O)N1CCn2c1nc1ccccc12)C(=O)NCCc1ccccc1 (stereo partly drawn)	-1.3	9.9*	1.4	3.0
CCn1cc(/C=C/c2cc[n+](C)cc2)c2ccccc21	-386.9	-280.9	20.5*	/
CCC[C@@H](CN1CCC[C@H]1CN1C(N)=NC[C@H]1CC(C)C)N1C[C@@H](Cc2ccccc2)N(CCc2ccc(Cl)c(Cl)c2)C1=N	12.0*	6.0	8.8	-25.0
O=C(CC(=O)NC1CCCCC1)NN=Cc1ccc(Cl)cc1	/	/	27.0*	/
COc1ccc(NN=C(C)C(=NO)C(=O)Nc2ccccc2)cc1	/	/	5.7	/
COc1cccc(OC)c1C(=O)Nc1nc2ccc([N+](=O)[O-])cc2s1	0.9	1.8	21.2*	3.2
O=C1C2C3C=CC(C3)C2C(=O)N1c1ccc2ccccc2n1 (stereo not drawn)	-1.0	-0.1	31.6*	0.9
C=CCn1cc(/C=C/c2cc[n+](C)cc2)c2ccccc21	-232.6	-185.6	22.1*	/
C[C@@H]1COc2cc(N3CCN(Cc4ccccc4F)CC3)ccc2S(=O)(=O)N1	5.4	9.8*	/	/
CC1CCCC(C)N1N=Cc1ccc(Cl)cc1 (stereo not drawn)	/	/	2.0	/
CC(=NNC(=O)c1c(Br)c(C)nn1C)c1cccc(NC(=O)c2ccccc2F)c1	/	/	3.5	/
COc1cc(/C=C2\C(=O)NN(c3ccc(C)cc3)C2=O)cc([N+](=O)[O-])c1O	0.9	-1.9	16.0	3.4
SMILES	PLCb3 inh	PLC-gamma1 inh	UCH37 DUB inh	Rpn11 block
Cc1ccc(-n2ncc(C#N)c2N=CN2CCCCCC2)cc1	/	/	0.6	/
Clc1cccc(C=NNc2nc(Cl)nc3ccccc23)c1	/	/	1.5	/
CCN(CC)C(=O)c1sc2nc(-c3cccs3)cc(-c3ccc(Cl)cc3)c2c1N	-50.1	-42.9	-33.8	37.0*
Cc1cccc(N2CC(C(=O)NCCC3=CCCCC3)CC2=O)c1C (stereo not drawn)	1.4	4.7	22.9*	-0.3
COCc1cc(=O)[nH]c(N=C(N)Nc2ccccc2C)n1	/	/	29.2*	/
CCOc1ccc(CCNC(=O)CCS(=O)(=O)c2ccc(OC)cc2)cc1OCC	-2.4	0.2	29.9*	-6.4
O=C(Nc1c(Cl)cccc1Cl)Oc1cccc2cccnc12	-21.9	-23.0	/	51.2*
Cc1cccc(OCC(=O)Nc2ccc3c4c(cccc24)CC3)c1C	-0.8	-1.6	1.1	0.2
CCN(CC)c1ccc(/C=C2\C(=N)N3N=C(CC(=O)N4CCOCC4)SC3=NC2=O)cc1	-28.1	-1.2	21.2*	/
O=C(Cn1nnc(-c2ccccc2)n1)Nc1ccccc1N1CCOCC1	2.1	3.3	2.4	0.7
COc1cc(/C=C2\C(=O)NN(c3ccccc3)C2=O)cc([N+](=O)[O-])c1O	1.4	-0.7	20.9*	0.6
CCOc1ccc(S(=O)(=O)NCCC(=O)NCCc2ccc(OCC)c(OCC)c2)cc1	-3.6	-1.2	1.7	-0.7
Fc1ccc(-c2nc(-c3cccs3)no2)cc1	-5.1	2.0	0.2	4.6
COC(=O)[C@]12C[C@H](CC(=O)N3CCCCC3)C(=O)N(Cc3ccc(Cl)cc3Cl)C1=C[C@H](COCc1ccccc1)O[C@@H]2C	1.2	0.6	/	/
Cc1cc(C(=O)NN)c2cc(Br)ccc2n1	-1.5	3.5	3.3	3.6
Cc1occc(=O)c1OC(=O)Nc1ccc(Cl)c(Cl)c1	3.9	0.6	6.9	41.5*
O=C(C(=O)c1ccc(O)c(O)c1)c1ccc(O)c(O)c1	2.7	5.8	23.5*	-7.8
COc1cccc(C=Nc2nc3ccccc3n2C)c1O	/	/	4.2	/
COc1ccc(NC(=O)C2CCCN(S(=O)(=O)c3ccccc3)C2)c(OC)c1 (stereo not drawn)	-1.6	12.1*	0.0	-2.3
Cc1nn(CC(=O)NN=Cc2cccs2)c(C)c1[N+](=O)[O-]	/	/	0.9	/
COc1ccc(C(CNC(=O)c2ccc(C)c(S(=O)(=O)N3CCOCC3)c2)N2CCCC2)cc1 (stereo not drawn)	-14.9	10.3*	4.0	-0.7
COc1cc(C(=O)Oc2ccccc2C=NNC(=O)c2ccc(C)c(Cl)c2)cc(OC)c1OC	/	/	1.9	/
CCOC(=O)C=c1sc(=C(C#N)C(N)=O)n(-c2ccccc2)c1=O	/	/	4.6	/
O=C(CC=NOCc1ccc([N+](=O)[O-])cc1)Nc1ccc(Cl)cc1	/	/	6.2	/
CNc1nc(NN=Cc2cc3c(cc2[N+](=O)[O-])OCO3)nc(Nc2ccccc2)n1	/	/	7.3	/
SMILES	PLCb3 inh	PLC-gamma1 inh	UCH37 DUB inh	Rpn11 block
C=CCNC(=O)/C(C#N)=C/c1ccc(C)o1	1.9	2.0	21.9*	-0.9
Cc1ccc(C2CC(=O)N3CN(c4ccc(Br)cc4)CSC3=C2C#N)o1 (stereo not drawn)	-123.0	-101.7	2.8	45.3*
CCOc1cc(C=NNC(=O)c2cccnc2)ccc1O	/	/	9.2	/
CC(C)(C)OC(=O)N1CCN(C(=O)c2ncn(Cc3ccccc3)c2C(=O)N2CCN(C(=O)OC(C)(C)C)CC2)CC1	4.1	3.8	29.0*	-2.4
CCOC(=O)Nc1ccc(OC)cc1S(=O)(=O)N1CCCCC1	-1.2	-1.7	29.3*	-0.2
O=C(COC(=O)c1ccc([N+](=O)[O-])o1)NC1CCS(=O)(=O)C1 (stereo not drawn)	5.7	3.0	24.9*	4.9
COc1ccc(S(=O)(=O)N2CCc3ccccc3C2)cc1C(=O)O	-1.5	1.1	-1.1	0.7
CCCCc1ccc(C(C)=NNC(=O)C2CCCC2)cc1	/	/	3.2	/
